Source: ChEMBL document CHEMBL4334538, “Mitochondrial Impairment by Cyanine-Based Small Molecules Induces Apoptosis in Cancer Cells” (ACS Med Chem Lett, 2020)
Activity calls are given as the source filed them. No cut-off for these calls is given here.

Columns and labels:
HeLa [1] = assay: Cytotoxicity against human HeLa cells assessed as cell killing after 24 hrs by MTT assay; type: functional, cell-based
HEK293 = assay: Cytotoxicity against HEK293 cells assessed as reduction in cell viability after 24 hrs by MTT assay; type: cell-based; settings: Homo sapiens, HEK293, 24 h
[2] = Cytotoxicity against HEK293 cells assessed as cell viability at 5 uM after 24 hrs by MTT assay relative to control; type: cell-based; settings: human, read-out: Activity
[3] = Drug uptake in mitochondria of human HeLa cells at 150 nM incubated for 20 mins by mito-tracker green dye based laser confocal microscopic analysis; type: ADME; settings: 0.15 µM
Summary of the method: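 HeLa cells exposed to compound at 150 nM for 20 min, mitochondria then stained with MitoTracker Green; colocalization by confocal laser scanning microscopy with intensity scatter plots and z-stack maximum projections.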

HeLa [4] = assay: Induction of mitochondrial damage in human HeLa cells assessed as opening of MPTP by measuring fold increase in fluorescence intensity at 800 nM after 24 hrs by Calcein AM/CoCl2 based confocal microscopic analysis relative to control; settings: Mitochondria
Summary of the method: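 HeLa cells treated 24 h, then loaded with Calcein AM plus CoCl2; live cells imaged by confocal microscopy and green fluorescence intensity quantified against untreated control.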

HeLa [5] = assay: Induction of morphological changes in mitochondria of human HeLa cells assessed as reduction in mitochondrial area at 500 nM after 3 hrs by laser confocal microscopic analysis relative to untreated control
Summary of the method: (§1)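 Mitochondrial morphology: HeLa cells given 500 nM compound for 3 h, mitochondria visualized by confocal imaging (controls stained with MitoTracker Green); fragmentation scored and average mitochondrial area quantified against control.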

HeLa [6] = assay: Decrease in Bcl-2 expression in human HeLa cells assessed as fold change in fluorescent intensity at 900 nM after 24 hrs by Alexa fluor 488/DAPI-staining based confocal microscopic analysis relative to untreated control; type: functional
Summary of the method: (§2)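 Immunofluorescence: HeLa cells treated 24 h, probed with Bcl-2, Bcl-xl or Bax primary antibodies and Alexa Fluor 488 secondary, nuclei counterstained with DAPI; confocal green intensity quantified relative to control.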

HeLa [7] = assay: Decrease in Bcl-xl expression in human HeLa cells assessed as fold change in fluorescent intensity at 900 nM after 24 hrs by Alexa fluor 488/DAPI-staining based confocal microscopic analysis relative to untreated control; type: functional; summary of the method: as §2
HeLa [8] = assay: Increase in Bax expression in human HeLa cells assessed as fold change in fluorescent intensity at 900 nM after 24 hrs by Alexa fluor 488/DAPI-staining based confocal microscopic analysis relative to untreated control; type: functional; summary of the method: as §2
HeLa [9] = assay: Decrease in Bcl-2 expression in human HeLa cells at 900 nM after 24 hrs by Western blot analysis relative to control; type: functional
Summary of the method: (§3)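 Western blot of HeLa cellular proteins after 24 h compound treatment; Bcl-2, Bcl-xl and Bax bands quantified relative to control.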

HeLa [10] = assay: Decrease in Bcl-xl expression in human HeLa cells at 900 nM after 24 hrs by Western blot analysis relative to control; type: functional; summary of the method: as §3
HeLa [11] = assay: Up regulation of Bax expression in human HeLa cells at 900 nM after 24 hrs by Western blot analysis relative to control; type: functional; summary of the method: as §3
HeLa [12] = assay: Induction of ROS generation in human HeLa cells assessed as fold change in fluorescent intensity at 500 to 800 nM after 24 hrs by H2DCF-DA staining-based fluorescence microscopic analysis relative to untreated control; type: functional
Summary of the method: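 ROS read-out: HeLa cells treated with compound, then incubated with H2DCFDA; green fluorescence imaged by fluorescence/confocal microscopy and intensity quantified versus control.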

HeLa [13] = assay: Induction of cell cycle arrest in human HeLa cells assessed as apoptotic cells at 900 nM after 24 hrs by RNase/PI-staining based flow cytometric analysis (reference value: 1.25%); type: functional
HeLa [14] = assay: Induction of cell cycle arrest in human HeLa cells assessed as accumulation of cells at G0/G1 phase at 900 nM after 24 hrs by RNase/PI-staining based flow cytometric analysis (reference value: 47.43%); type: functional
HeLa [15] = assay: Induction of cell cycle arrest in human HeLa cells assessed as accumulation of cells at S phase at 900 nM after 24 hrs by RNase/PI-staining based flow cytometric analysis (reference value: 13.83%); type: functional
HeLa [16] = assay: Induction of cell cycle arrest in human HeLa cells assessed as accumulation of cells at G2/M phase at 900 nM after 24 hrs by RNase/PI-staining based flow cytometric analysis (reference value: 33.91%); type: functional
HeLa [17] = assay: Induction of apoptosis in human HeLa cells assessed as viable cells at 900 nM after 24 hrs by APC-AnnexinV/7-AAD staining based flow cytometric analysis (reference value: 96.4%); type: functional; settings: read-out: Activity
Summary of the method: (§4)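 After 24 h treatment, HeLa cells stained with APC-Annexin V (phosphatidylserine) and 7-AAD (nuclear DNA of necrotic cells), then sorted by flow cytometry into viable, early, late apoptotic and necrotic populations.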

HeLa [18] = assay: Induction of apoptosis in human HeLa cells assessed as early apoptotic cells at 900 nM after 24 hrs by APC-AnnexinV/7-AAD staining based flow cytometric analysis (reference value: 0.2%); type: functional; summary of the method: as §4
HeLa [19] = assay: Induction of apoptosis in human HeLa cells assessed as late apoptotic cells at 900 nM after 24 hrs by APC-AnnexinV/7-AAD staining based flow cytometric analysis (reference value: 2.3%); type: functional; summary of the method: as §4
HeLa [20] = assay: Induction of apoptosis in human HeLa cells assessed as necrotic cells at 900 nM after 24 hrs by APC-AnnexinV/7-AAD staining based flow cytometric analysis (reference value: 1.1%); type: functional; summary of the method: as §4
HeLa [21] = assay: Induction of morphological changes in mitochondria of human HeLa cells assessed as mitochondrial fragmentation at 500 nM after 3 hrs by mito-tracker green dye based laser confocal microscopic analysis; summary of the method: as §1
HeLa [22] = assay: Induction of apoptosis in human HeLa cells assessed as reduction in caspase-3 expression at 900 nM after 24 hrs by Western blot analysis relative to control; type: functional
Summary of the method: (§5)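 HeLa cells incubated 24 h with compound; whole-cell proteins run on gel electrophoresis and blotted for pro-caspase-3 and pro-caspase-9.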

HeLa [23] = assay: Induction of apoptosis in human HeLa cells assessed as reduction in caspase-9 expression at 900 nM after 24 hrs by Western blot analysis relative to control; type: functional; summary of the method: as §5
HeLa [24] = assay: Cytotoxicity against human HeLa cells assessed as reduction in cell viability after 24 hrs by MTT assay

Compound: COc1cc(-c2ccc[nH]2)[nH]c1/C=C/C1=[N+](C)c2ccccc2C1(C)C
- IC50 (HeLa [1]): 920 to 4470 nM
- inhibition (HeLa [1]): Dose-dependent effect

Compound: COc1cc(-c2cccc(OC)c2OC)[nH]c1/C=C/C1=[N+](C)c2ccccc2C1(C)C
- IC50 (HeLa [1]): 920 to 4470 nM
- inhibition (HeLa [1]): Dose-dependent effect

Compound: COc1ccc(OC)c(-c2cc(OC)c(/C=C/C3=[N+](C)c4ccccc4C3(C)C)[nH]2)c1
- IC50 (HeLa [1]): 920 to 4470 nM
- inhibition (HeLa [1]): Dose-dependent effect

Compound: COc1cc(-c2cc3ccccc3s2)[nH]c1/C=C/C1=[N+](C)c2ccccc2C1(C)C
- IC50 (HeLa [1]): 920 to 4470 nM
- inhibition (HeLa [1]): Dose-dependent effect

Compound: COc1ccc(-c2cc(OC)c(/C=C/C3=[N+](C)c4ccccc4C3(C)C)[nH]2)cc1OC
- IC50 (HeLa [1]): 920 to 4470 nM
- inhibition (HeLa [1]): Dose-dependent effect

Compound: COc1cc(-c2cc3ccccc3[nH]2)[nH]c1/C=C/C1=[N+](C)c2ccccc2C1(C)C.[I-]
- IC50 (HeLa [1]): 970 nM
- inhibition (HeLa [1]): Dose-dependent effect
- IC50 (HEK293): 2560 nM
- viability at 24 h, 5 µM [2]: 24%
- Drug uptake [3]: Active
- fold change (FC) (HeLa [4]): 3.6
- fold change (FC) (HeLa [5]): 3.4
- fold change (FC) (HeLa [6]): 8.5
- fold change (FC) (HeLa [7]): 10.1
- fold change (FC) (HeLa [8]): 2.1
- fold change (FC) (HeLa [9]): 6.4
- fold change (FC) (HeLa [10]): 4
- fold change (FC) (HeLa [11]): 3.6
- fold change (FC) (HeLa [12]): 16.1
- Activity (HeLa [13]): 4.68%
- Activity (HeLa [14]): 67.96%
- Activity (HeLa [15]): 6.42%
- Activity (HeLa [16]): 16.79%
- viability at 0.9 µM (HeLa [17]): 0.1%
- Activity (HeLa [18]): 0%
- Activity (HeLa [19]): 99.5%
- Activity (HeLa [20]): 0.4%
- Activity (HeLa [21]): Active
- fold change (FC) (HeLa [22]): 3.5
- fold change (FC) (HeLa [23]): 1.9

Compound: COc1cc(-c2cccs2)[nH]c1/C=C/C1=[N+](C)c2ccccc2C1(C)C
- IC50 (HeLa [1]): 920 to 4470 nM
- inhibition (HeLa [1]): Dose-dependent effect

Compound: COc1cc(-c2ccc3c(c2)OCO3)[nH]c1/C=C/C1=[N+](C)c2ccccc2C1(C)C
- IC50 (HeLa [1]): 920 to 4470 nM
- inhibition (HeLa [1]): Dose-dependent effect

Compound: COc1cccc2c1C(=O)c1c(O)c3c(c(O)c1C2=O)C[C@@](O)(C(=O)CO)C[C@@H]3O[C@H]1C[C@H](N)[C@H](O)[C@H](C)O1 [DOXORUBICIN]
- IC50 (HeLa [24]): 2000 nM

Compound: COc1ccc2[nH]c(-c3cc(OC)c(/C=C/C4=[N+](C)c5ccccc5C4(C)C)[nH]3)cc2c1.[I-]
- IC50 (HeLa [1]): 920 nM
- inhibition (HeLa [1]): Dose-dependent effect
- IC50 (HEK293): 2610 nM
- viability at 24 h, 5 µM [2]: 25%
- Drug uptake [3]: Active
- fold change (FC) (HeLa [4]): 3.9
- fold change (FC) (HeLa [5]): 2.6
- fold change (FC) (HeLa [6]): 5.7
- fold change (FC) (HeLa [7]): 8.4
- fold change (FC) (HeLa [8]): 2.4
- fold change (FC) (HeLa [9]): 9.3
- fold change (FC) (HeLa [10]): 5.6
- fold change (FC) (HeLa [11]): 4.1
- fold change (FC) (HeLa [12]): 22.4
- Activity (HeLa [13]): 3.47%
- Activity (HeLa [14]): 63.94%
- Activity (HeLa [15]): 13.52%
- Activity (HeLa [16]): 15%
- viability at 0.9 µM (HeLa [17]): 0.3%
- Activity (HeLa [18]): 0%
- Activity (HeLa [19]): 98.7%
- Activity (HeLa [20]): 1%
- Activity (HeLa [21]): Active
- fold change (FC) (HeLa [22]): 3.7
- fold change (FC) (HeLa [23]): 2
